Data from ChEMBL document CHEMBL1153344, “Synthesis of casimiroin and optimization of its quinone reductase 2 and aromatase inhibitory activities” (J Med Chem, 2009).

Columns and labels:
MCF7 = experiment: Cytotoxicity against human MCF7 cells after 72 hrs by sulforhodamine B assay; assay type: functional, cell-based; details: MCF7, 72 h
How it was run: (§1)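 Cells seeded at 5.0×10^4 cells/mL in 96-well plates, given compound in 10% DMSO (10 µL) for final 0–20 µg/mL, 72 h incubation; zero-day control plate 30 min at 37 °C. Fixed with cold 50% TCA 30 min at 4 °C, stained 0.4% sulforhodamine B in 1% acetic acid 30 min, dye solubilized in 10 mM Tris base pH 10, absorbance 515 nm.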

LNCaP = experiment: Cytotoxicity against human LNCAP cells after 72 hrs by sulforhodamine B assay; assay type: functional, cell-based; how it was run: as §1
[1] = target: T1, Ribosyldihydronicotinamide dehydrogenase [quinone] (Homo sapiens, UniProt P16083); experiment: Inhibition of human quinone reductase 2 expressed in Escherichia coli BL21(DE3) incubated at 23 degC by MTT assay
T1 sequence (P16083 whole entry): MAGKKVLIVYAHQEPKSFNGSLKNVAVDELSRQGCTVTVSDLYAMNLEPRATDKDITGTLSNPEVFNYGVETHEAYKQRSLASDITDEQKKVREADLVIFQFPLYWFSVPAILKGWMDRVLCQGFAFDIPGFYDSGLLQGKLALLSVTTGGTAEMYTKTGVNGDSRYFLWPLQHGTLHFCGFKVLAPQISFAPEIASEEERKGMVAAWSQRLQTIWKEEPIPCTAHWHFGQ

Aromatase = target: T2, Aromatase (Homo sapiens, UniProt P11511)
T2 sequence (P11511 whole entry): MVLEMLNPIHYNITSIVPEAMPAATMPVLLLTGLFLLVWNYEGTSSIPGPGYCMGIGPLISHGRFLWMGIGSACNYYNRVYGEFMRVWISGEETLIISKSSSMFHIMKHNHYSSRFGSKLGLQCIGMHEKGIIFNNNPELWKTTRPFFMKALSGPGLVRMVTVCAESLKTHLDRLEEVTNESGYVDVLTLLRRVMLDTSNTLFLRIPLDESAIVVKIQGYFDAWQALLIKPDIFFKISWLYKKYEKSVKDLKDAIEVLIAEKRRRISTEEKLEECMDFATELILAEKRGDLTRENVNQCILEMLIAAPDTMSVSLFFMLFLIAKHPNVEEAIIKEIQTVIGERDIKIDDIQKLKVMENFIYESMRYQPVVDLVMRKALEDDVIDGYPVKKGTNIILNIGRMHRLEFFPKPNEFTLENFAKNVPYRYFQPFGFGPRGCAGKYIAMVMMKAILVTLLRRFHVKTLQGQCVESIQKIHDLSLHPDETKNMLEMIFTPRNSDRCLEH

[2] = Cytotoxicity against mouse Hepa-1c1c7 cells after 72 hrs by sulforhodamine B assay; assay type: functional, cell-based; details: Hepa-1c1c7, 72 h; how it was run: as §1
[3] = Cytotoxicity against human Lu cells after 72 hrs by sulforhodamine B assay; assay type: functional, cell-based; how it was run: as §1

Compound	IC50 (MCF7) [µM]	IC50 (LNCaP) [µM]	IC50 [1] [µM]	IC50 (Aromatase) [µM]	IC50 [2] [µM]	IC50 [3] [µM]
Cc1cc(=O)[nH]c2ccccc12	> 126	> 126	> 500	> 126	> 126	> 126
COc1cc(OC)c2c(c(C)cc(=O)n2C)c1OC	> 76	> 76	10.8	0.1	70.7	68.5
Cc1cc(=O)n(C)c2c1C(=O)C=CC2=O	60.5	58.1	> 500	> 98.4	54.1	49.2
COc1ccc2c(C)cc(=O)n(C)c2c1OC	> 85.8	> 85.8	9.3	5.76	> 85.8	> 85.8
COc1cccc2c(C)cc(=O)[nH]c12	> 106	> 106	24.1	> 106	> 106	> 106
COc1cc2c(C)cc(=O)[nH]c2c(OC)c1OC	> 80.3	> 80.3	10	18.5	> 80.3	> 80.3
COc1c(OC)c(OC)c2c(c(C)cc(=O)n2C)c1OC	> 68.2	> 68.2	> 500	0.76	> 68.2	> 68.2
COc1cc(OC)c2[nH]c(=O)cc(C)c2c1	> 91.3	> 91.3	8.8	> 91.3	> 91.3	> 91.3
Cc1cc(=O)[nH]c2c3c(ccc12)OCO3	> 98.5	> 98.5	10.8	> 98.5	> 98.5	> 98.5
COc1ccc(OC)c2c1c(C)cc(=O)n2C	> 85.7	> 85.7	4.1	0.96	> 85.7	> 85.7
COc1cc2c(C)cc(=O)n(C)c2c(OC)c1OC	> 76	> 76	7	2.72	> 76	> 76
Cc1cc(=O)n(C)c2c3c(ccc12)OCO3	> 92.1	> 92.1	6.2	1.25	> 92.1	> 92.1
COc1cc(OC)c2c(c1)c(C)cc(=O)n2C	> 85.8	> 85.8	1.9	0.96	> 85.8	> 85.8
COc1ccc(OC)c2c(C)cc(=O)[nH]c12	> 91.2	> 91.2	10.8	26.8	> 91.2	> 91.2
COc1cc(OC)c2[nH]c(=O)cc(C)c2c1OC	43	45.8	6	14.8	34.5	35.3
COc1c(OC)c(OC)c2c(C)cc(=O)[nH]c2c1OC	> 71.7	> 71.7	> 500	5.68	> 71.7	> 71.7
COc1ccc2c(C)cc(=O)[nH]c2c1OC	> 91.3	> 91.3	29.3	31.5	> 91.3	> 91.3
COc1cccc2c(C)cc(=O)n(C)c12	> 98.5	> 98.5	5.8	2.02	> 98.5	> 98.5
Cc1cc(=O)n(C)c2ccccc12	> 116	> 116	18.2	> 116	> 116	> 116
COc1cc(=O)n(C)c2c3c(ccc12)OCO3 [CASIMIROIN]	> 85.8	> 85.8	54.1	3.92	> 85.8	> 85.8
